Measurements gathered from unrelated publications.
Compare with care: the assays were run in different laboratories.
KCNH2: Voltage-gated inwardly rectifying potassium channel KCNH2 (KCNH2, Homo sapiens, UniProt Q12809)
UGT2B7: UDP-glucuronosyltransferase 2B7 (UGT2B7, Homo sapiens, UniProt P16662)

| SMILES | target | test | test system | conditions | measurement | value |
| --- | --- | --- | --- | --- | --- | --- |
| O=C(Nc1cccc(C(F)(F)F)c1)N1CCN(c2cccc(C(F)(F)F)c2)CC1 | KCNH2 | ion current, inhibitor, patch clamp | HEK293 | 10 µM | inhibition | 85% |
| C=C1CCC2C(C)(CO)C(=O)CCC2(C)C1CCC1=CCOC1=O (centres unmarked) | UGT2B7 | enzyme activity, inhibitor |  |  | Ki | 4.2 µM |
| CN(CCC(=O)O)C(=O)c1ccc2c(c1)CC[C@@H]1[C@@H]2CC[C@]2(C)C(c3cncc(F)c3)=CC[C@@H]12 | UGT2B7 | enzyme activity, inhibitor |  |  | IC50 | > 30 µM |
| O=c1c2ccccc2c(Cc2ccc(Cl)cc2)nn1C1CCCNCC1 (centres unmarked) | KCNH2 | ion current, inhibitor, patch clamp | HEK293 | 10 µM | inhibition | 97% |
| C[C@@H](Cn1ccc(-c2ccc(C#N)c(Cl)c2)n1)NC(=O)c1cc([C@@H](C)O)[nH]n1 | UGT2B7 | enzyme activity, inhibitor | human, liver microsomes |  | IC50 | > 100 µM |
| CON=C(N)c1ccc(-c2ccc(-c3ccc(C(N)=NOC)cc3)o2)cc1 | Cytochrome P450 4F2 (Homo sapiens, UniProt P78329) | enzyme activity, substrate |  |  | Km | 0.7 µM |
| C=C1CC[C@@H]2[C@](C)(CO)[C@H](O)CC[C@@]2(C)[C@@H]1CCC1=CCOC1=O | UGT2B7 | enzyme activity, inhibitor |  | 100 µM, pH 7.4 | inhibition | 95% |
| CNC(=O)[C@@]12C[C@@H]1[C@@H](n1cnc3c(NCCc4ccc(O)c(OC)c4)nc(C#Cc4ccco4)nc31)[C@H](O)[C@@H]2O | KCNH2 | ion current, inhibitor |  | 10 µM | inhibition | > 50% |
| C=C1CC[C@@H]2[C@](C)(CO[C@@H]3O[C@H](CO)[C@@H](O)[C@H](O)[C@H]3O)CCC[C@@]2(C)[C@@H]1CCC1=CCOC1=O | UGT2B7 | enzyme activity, inhibitor |  | 100 µM, pH 7.4 | inhibition | 42% |
| CC(=O)c1cc(C(=O)N[C@@H](C)Cn2ccc(-c3ccc(C#N)c(Cl)c3)n2)[nH]n1 | UGT2B7 | enzyme activity, inhibitor | human, liver microsomes |  | IC50 | > 50 µM |
| CC(C)=CCCC(C)c1ccc(C)cc1 (centres unmarked) | UGT2B7 | enzyme activity, inhibitor |  |  | IC50 | > 200 µM |
